# Data: ChEMBL document CHEMBL5505959, “Identification of 4-amino-2-Pyridones as new potent PCSK9 inhibitors: From phenotypic hit discovery to in vivo tolerability” (Eur J Med Chem, 2024)
# The source made the active and inactive calls. No cut-off for these calls is given here.
# Tests used:
# HepG2 [1] = assay: Cytotoxicity against human HepG2 cells assessed as reduction in cell viability at 5 uM measured after 24 hrs by SRB assay relative to control; type: functional
# Procedure, shortened: (§1)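 HepG2 seeded 8000 cells/well in complete MEM; next day medium replaced with 0.4 % FBS medium containing compound or DMSO control. Viability was read by sulforhodamine B assay after 24 h, with absorbance at 570 nm. Dose-response series used 6.25, 12.5, 25, 50 or 100 μM; newer analogues were tested at a fixed 5 μM. Data are mean ± SD of three independent experiments.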
# HepG2 [2] = assay: Downregulation of simvastatin induced PCSK9 expression in human HepG2 cells measured after 24 hrs by Western blot analysis; type: functional, cell-based
# Procedure, shortened: (§2)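 HepG2 cells were treated overnight or for 24 h, alone or with simvastatin 40 μM. Lysates (1 % NP-40, 150 mM NaCl, 50 mM Tris-HCl pH 7.5) were loaded at 25 µg protein on 4–20 % SDS-PAGE. Blots were probed for proPCSK9, mature PCSK9 and LDLR, and densitometry was normalized to β-actin or GAPDH. Mean ± SD of three independent experiments.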
# [3] = Toxicity in C57BL/6 mouse assessed as reduction in ALT plasma level at 40 mg/kg, sc measured after 7 days by ELISA method; type: organism-based; conditions: in vivo, 168 h, time 7 day
# Procedure, shortened: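 Male C57BL/6J mice, 3 months old, dosed subcutaneously at 40 mg/kg daily for seven days in Transcutol. Killed under isoflurane 6 h after the final dose. Retro-orbital blood taken into EDTA and spun at 3000 rpm, 4 °C, 10 min. Plasma ALT measured by ELISA kit. Mean ± SEM, n = 5–6 per group.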
# HepG2 [4] = assay: Cytotoxicity against human HepG2 cells assessed as reduction in cell viability at 100 uM measured after 24 hrs by SRB assay; type: functional, cell-based; procedure, shortened: as §1
# HepG2 [5] = assay: Downregulation of PCSK9 mRNA level in human HepG2 cells at 6 to 25 uM by qRT-PCR analysis; type: functional, cell-based; conditions: dose 6-25 µM
# Procedure, shortened: (§3)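 Total RNA was taken from treated HepG2 cells for RT-qPCR of PCSK9, FAS and HMG-CoA reductase. Cycling was 50 °C 10 min, 95 °C 2 min, then 40 cycles of 95 °C 5 s and 60 °C 10 s. Relative quantification used ΔΔCt against 18S, corrected for primer efficiency. Mean ± SD of three independent experiments.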
# HepG2 [6] = assay: Downregulation of PCSK9 protein level in human HepG2 cells at 5 uM by Western blot analysis; type: functional, cell-based; procedure, shortened: as §2
# HepG2 [7] = assay: Cytotoxicity against human HepG2 cells assessed as reduction in cell viability at 50 to 100 uM measured after 24 hrs by SRB assay; type: functional, cell-based; conditions: dose 50-100 µM; procedure, shortened: as §1
# HepG2 [8] = assay: Cytotoxicity against human HepG2 cells assessed as reduction in cell viability at 25 uM measured after 24 hrs by SRB assay; type: functional, cell-based; procedure, shortened: as §1
# HepG2 [9] = assay: Downregulation of PCSK9 mRNA level in human HepG2 cells at 25 uM by qRT-PCR analysis; type: functional, cell-based; procedure, shortened: as §3
# [10] = Downregulation of PCSK9 expression in human HepG2 cells at 6.25 to 12.5 uM by Western blot analysis relative to control; type: functional; conditions: dose 6.25-12.5 µM; procedure, shortened: as §2
# [11] = Downregulation of simvastatin induced PCSK9 expression in human HepG2 cells at 12.5 uM by Western blot analysis relative to control; type: functional; procedure, shortened: as §2
# HepG2 [12] = assay: Induction of LDLR expression in human HepG2 cells at 6.25 incubated for 24 hrs in presence of simvastatin by Western blot analysis; type: functional, cell-based; procedure, shortened: as §2
# [13] = Downregulation of proPCSK9 protein expression in human HepG2 cells at 12.5 uM by Western blot analysis relative to control; type: functional; procedure, shortened: as §2
# [14] = Downregulation of mature PCSK9 protein expression in human HepG2 cells at 12.5 uM by Western blot analysis relative to control; type: functional; procedure, shortened: as §2
# HepG2 [15] = assay: Downregulation of proPCSK9 protein expression in human HepG2 cells at 6.25 uM by Western blot analysis; type: functional, cell-based; procedure, shortened: as §2
# HepG2 [16] = assay: Downregulation of mature PCSK9 protein expression in human HepG2 cells at 6.25 uM by Western blot analysis; type: functional, cell-based; procedure, shortened: as §2
# HepG2 [17] = assay: Downregulation of PCSK9 level in human HepG2 cells at 6.25 to 12.5 uM under conditioned media by ELISA method; type: functional, cell-based; conditions: dose 6.25-12.5 µM
# Procedure, shortened: (§4)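 Secreted PCSK9 was measured in HepG2 conditioned media with a human PCSK9 DuoSet sandwich ELISA. Media were centrifuged at 15000 rpm for 10 min and diluted before reading absorbance at 450 nm. Values were normalized to HepG2 total protein content. Mean ± SD of three independent experiments.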
# [18] = Downregulation of extracellular PCSK9 level in human HepG2 cells at 6.25 to 12.5 uM under conditioned media by ELISA method relative to control; type: functional; conditions: dose 6.25-12.5 µM; procedure, shortened: as §4
# HepG2 [19] = assay: Downregulation of PCSK9 mRNA level in human HepG2 cells by qRT-PCR analysis; type: functional, cell-based; conditions: dose 6.25-25 µM; procedure, shortened: as §3
# HepG2 [20] = assay: Effect on HMG-CoA reductase mRNA level in human HepG2 cells at 6.25 to 25 uM by qRT-PCR analysis; type: functional, cell-based; conditions: dose 6.25-25 µM; procedure, shortened: as §3
# HepG2 [21] = assay: Effect on HMG-CoA reductase mRNA level in human HepG2 cells at 50 to 100 uM by qRT-PCR analysis; type: functional, cell-based; conditions: dose 50-100 µM; procedure, shortened: as §3
# HepG2 [22] = assay: Inhibition of simvastatin induced PCSK9 activation in human HepG2 cells at 6.25 to 12.5 uM incubated for 24 hrs by luciferase assay; type: functional, cell-based; conditions: dose 6.25-12.5 µM
# Procedure, shortened: (§5)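 HepG2 cells were seeded at 8 × 10⁵ per well and transiently transfected with pGL3-PCSK9-D4 (−440 to −94 region), or with SRE- or HNF-mutant constructs. At 48 h post-transfection, cells were treated 24 h with compound or simvastatin 5 μM. Promoter activity was read as luciferase luminescence.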
# HepG2 [23] = assay: Inhibition of basal PCSK9 activity in human HepG2 cells at 6.25 to 12.5 uM incubated for 24 hrs by luciferase assay; type: functional, cell-based; conditions: dose 6.25-12.5 µM; procedure, shortened: as §5
# HepG2 [24] = assay: Inhibition of PCSK9 promotor activity in human HepG2 cells harbouring pGL3-PCSK9-HNF mutant at 6.25 to 12.5 uM incubated for 24 hrs by luciferase assay; type: functional, cell-based; conditions: dose 6.25-12.5 µM; procedure, shortened: as §5
# HepG2 [25] = assay: Inhibition of PCSK9 promotor activity in human HepG2 cells harbouring pGL3-PCSK9-SRE mutant at 6.25 to 12.5 uM incubated for 24 hrs by luciferase assay; type: functional, cell-based; conditions: dose 6.25-12.5 µM; procedure, shortened: as §5
# HepG2 [26] = assay: Inhibition of PCSK9 transcription activity in human HepG2 cells harbouring FLAG tagged PCSK9 at 6.25 to 12.5 uM incubated for 24 hrs by luciferase assay; type: functional, cell-based; conditions: dose 6.25-12.5 µM
# HepG2 [27] = assay: Effect on FAS mRNA level in human HepG2 cells at 6.25 to 25 uM by qRT-PCR analysis; conditions: dose 6.25-25 µM
# HepG2 [28] = assay: Cytotoxicity against human HepG2 cells assessed as reduction in cell viability at 6 to 100 uM measured after 24 hrs by SRB assay; type: functional, cell-based; conditions: dose 6-100 µM; procedure, shortened: as §1
# [29] = Induction of LDLR expression in human HepG2 cells by measuring fold increase by Western blot analysis; type: functional; procedure, shortened: as §2
# HepG2 [30] = assay: Effect on proPCSK9 expression in human HepG2 cells by Western blot analysis; type: functional, cell-based; procedure, shortened: as §2
# HepG2 [31] = assay: Downregulation of proPCSK9 level in human HepG2 cells by Western blot analysis; type: functional, cell-based; procedure, shortened: as §2
# HepG2 [32] = assay: Downregulation of mature PCSK9 level in human HepG2 cells by Western blot analysis; type: functional, cell-based; procedure, shortened: as §2
# HepG2 [33] = assay: Induction of LDLR expression in human HepG2 cells by Western blot analysis; type: functional, cell-based; procedure, shortened: as §2
smiles,measurement,setting,value
Cc1cc(NCc2ccc(Cl)cc2)cc(=O)n1CCC(C)C,Activity,HepG2 [1],>95%
CCC(C)(C)C(=O)O[C@H]1C[C@@H](C)C=C2C=C[C@H](C)[C@H](CC[C@@H]3C[C@@H](O)CC(=O)O3)[C@H]21,Activity,HepG2 [2],inactive
CCCCCN(C(C)=O)c1cc(C)n(Cc2ccc(C(F)(F)F)cc2)c(=O)c1,Activity,HepG2 [1],>95%
COc1cccc(CNc2cc(C)n(Cc3cccc(OC)c3OC)c(=O)c2)c1OC,Activity,HepG2 [1],>95%
Cc1cc(NC2CCCC2)cc(=O)n1Cc1ccc(C(F)(F)F)cc1,Activity,HepG2 [1],>95%
Cc1cc(NCCC(C)C)cc(=O)n1Cc1ccccc1,Activity,HepG2 [1],>95%
Cc1cc(C(=O)C2=C(O)C(=O)N(CCCN3CCOCC3)C2c2ccncc2)ccc1OCc1ccccc1 (configuration not stated),Activity,[3],Non-Toxic
CC(=O)N(Cc1ccc(C(F)(F)F)cc1)c1cc(C)n(Cc2ccc(C(F)(F)F)cc2)c(=O)c1,Activity,HepG2 [1],>95%
COc1ccc(CNc2cc(C)n(Cc3ccc(OC)cc3)c(=O)c2)cc1,Activity,HepG2 [1],>95%
CCCCCn1c(C)cc(NCc2ccc(C(F)(F)F)cc2)cc1=O,Activity,HepG2 [1],>95%
COc1ccc(Cn2c(C)cc(NC3CCCC3)cc2=O)cc1,Activity,HepG2 [1],>95%
CCCCCNc1cc(C)n(CCCCC)c(=O)c1,Activity,HepG2 [4],Active
same,Activity,HepG2 [5],Active
same,Activity,HepG2 [6],Active
Cc1cc(NCc2ccc(Cl)cc2)cc(=O)n1Cc1ccc(Cl)cc1,Activity,HepG2 [1],>95%
Cc1cc(NCCc2ccccc2)cc(=O)n1Cc1ccc(Cl)cc1,Activity,HepG2 [7],Active
same,Activity,HepG2 [8],inactive
same,Activity,HepG2 [9],Active
Cc1cc(NCc2ccccc2)cc(=O)n1CCC(C)C,Activity,HepG2 [1],>95%
CCCCCn1c(C)cc(NCc2ccccc2)cc1=O,Activity,HepG2 [1],>95%
CCCCCNc1cc(C)n(Cc2ccc(Cl)cc2)c(=O)c1,Activity,[10],65%
same,Activity,[11],100%
same,Activity,HepG2 [12],Active
same,Activity,[13],100%
same,Activity,[14],100%
same,Activity,HepG2 [15],inactive
same,Activity,HepG2 [16],inactive
same,Activity,HepG2 [17],Active
same,Activity,[18],35.8%
same,Activity,HepG2 [19],Dose-Dependent Effect
same,Activity,HepG2 [20],inactive
same,Activity,HepG2 [21],Active
same,inhibition,HepG2 [22],Active
same,inhibition,HepG2 [23],inactive
same,inhibition,HepG2 [24],inactive
same,inhibition,HepG2 [25],inactive
same,inhibition,HepG2 [26],inactive
same,Activity,HepG2 [27],inactive
CCCCCNc1cc(C)n(Cc2ccccc2)c(=O)c1,Activity,HepG2 [1],>95%
Cc1cc(NCc2ccc(C(F)(F)F)cc2)cc(=O)n1CC(C)C,Activity,HepG2 [1],>95%
CCCCCNc1cc(C)n(Cc2ccc(C(F)(F)F)cc2)c(=O)c1,Activity,HepG2 [1],>95%
CCCCCn1c(C)cc(NCc2ccc(Cl)cc2)cc1=O,Activity,HepG2 [28],inactive
same,Activity,HepG2 [5],Active
same,Activity,HepG2 [6],Active
Cc1cc(NCc2ccc(CCC(C)C)cc2)cc(=O)n1Cc1ccc(CCC(C)C)cc1,Activity,HepG2 [1],>95%
same,fold change (FC),[29],3
same,Activity,HepG2 [30],inactive
CCCCCNc1cc(C)n(Cc2cccc(OC)c2OC)c(=O)c1,Activity,HepG2 [1],>95%
CCCCCNc1cc(C)n(Cc2ccc(OC)cc2)c(=O)c1,Activity,HepG2 [31],Active
same,Activity,HepG2 [32],Active
same,Activity,HepG2 [33],inactive
COc1ccc(CNc2cc(C)n(Cc3ccc(OC)c(OC)c3)c(=O)c2)cc1OC,Activity,HepG2 [1],>95%
